SUMO1 PPI mod = alters human SUMO1 binding to SIM partners; P63165; SUMO1 binding to a labelled peptide, TR-FRET, 1 h; inhibition, % at 20 µM; 360,000 compounds, 0.33% hits; in the data active = inhibition above about 37%
STEP inh = STEP (human) phosphatase inhibition | P54829 | recombinant STEP, OMFP fluorogenic substrate, fluorescence | inhibition, % at 20 µM | 360,000 compounds, 0.25% hits;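 active = inhibition at 20 µM, scaled per plate between control wells, above about 37%, limit read from the data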;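 note: 0% = DMSO with enzyme and substrate and 100% = substrate only without enzyme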
Target sequence (P54829 whole entry, looked up): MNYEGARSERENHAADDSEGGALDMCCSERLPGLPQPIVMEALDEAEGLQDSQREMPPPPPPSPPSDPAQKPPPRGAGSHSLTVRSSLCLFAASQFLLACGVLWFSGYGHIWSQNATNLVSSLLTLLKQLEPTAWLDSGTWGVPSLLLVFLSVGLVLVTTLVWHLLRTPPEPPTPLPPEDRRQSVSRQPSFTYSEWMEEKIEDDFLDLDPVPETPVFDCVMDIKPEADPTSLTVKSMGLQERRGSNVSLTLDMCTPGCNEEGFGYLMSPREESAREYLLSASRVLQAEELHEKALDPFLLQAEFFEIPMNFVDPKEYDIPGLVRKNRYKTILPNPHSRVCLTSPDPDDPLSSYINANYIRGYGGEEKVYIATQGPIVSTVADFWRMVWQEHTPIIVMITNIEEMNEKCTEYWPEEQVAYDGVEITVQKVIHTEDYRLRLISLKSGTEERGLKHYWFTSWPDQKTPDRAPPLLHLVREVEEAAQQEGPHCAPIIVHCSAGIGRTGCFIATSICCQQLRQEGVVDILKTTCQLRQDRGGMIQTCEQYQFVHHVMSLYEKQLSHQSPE
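System: STEP phosphatase, cell-free reaction; Buffer or medium: Bis-Tris pH 6.0 buffer with DTT, detergent; Incubation: 20 min at room temperature, dark; Measured by: fluorescence, 480/540 nm.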
LMPTP inh = blocks human LMPTP phosphatase | recombinant LMPTP-A, OMFP fluorogenic substrate, fluorescence intensity | 360,000 compounds, 0.22% hits | AID 651560 | P24666 | inhibition, % at 20 µM;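 active = compounds that cut the enzyme signal by at least half of the control window in the single-dose screen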;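 note: plate controls were DMSO wells with enzyme plus substrate for no effect and substrate without enzyme for full effect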
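Assay system: LMPTP-A, protein tyrosine phosphatase of low molecular weight / Medium: pH 6.0 Bis-Tris buffer with DTT and Triton X-100 / Schedule: 50 min enzyme reaction at room temperature, protected from light / Measured by: endpoint fluorescence intensity from OMFP dephosphorylation / Read-out basis: % inhibition relative to no-enzyme and uninhibited control wells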
DNMT1 inh = DNMT1 (human) enzyme inhibition; 360,000 compounds, 0.83% hits; inhibition (reported as % activation of signal), % at 10 µM; DNMT1 molecular beacon, Hinp1I cleavage, fluorescence; in the data active = inhibition above about 50%
Scp1 inh = Scp-1 (human) phosphatase inhibition. inhibition, % at 20 µM. 340,000 compounds, 0.88% hits. Recombinant Scp1, phosphopeptide, malachite green phosphate absorbance;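 active = inhibition above about 50% at 20 µM, limit read from the data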;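 note: plate controls were DMSO wells with enzyme for no effect and wells lacking enzyme for full effect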
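assay system = SCP-1 phosphatase catalytic domain, residues 76-261 | buffer or medium = 50 mM Tris acetate pH 5.5, 0.005% Tween-20, 10 mM MgCl2 | incubation = enzyme reaction 45 min at room temperature, colour 5 min, stabilisation 30 min | signal = Phosphate-binding colour reagent, absorbance read at 630 nm | measure = % inhibition at 20 µM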
Numbers without * were called inactive; . = no result shown. Shown are actives, neighbours in structure and some others; about 1.8% of the full set was active somewhere.

SMILES | SUMO1 PPI mod | STEP inh | LMPTP inh | DNMT1 inh | Scp1 inh
O=c1c2c3nc4ccccc4nc3n(Cc3ccccc3)c2ncn1Cc1ccco1 | -2 | 2 | 62* | 39 | 6
CCOC(=O)N1CCN(S(=O)(=O)N2CCCC(C(=O)NCc3ccc(C)cc3)C2)CC1 (configuration not stated) | 2 | -3 | -2 | 3 | .
O=C(NC(=S)Nc1ccc2oc(=O)ccc2c1)c1cc2ccccc2o1 | 75* | 4 | 8 | 0 | -7
O=C(Nc1cccc(-c2cn3ccccc3n2)c1)c1cc2ccccc2oc1=O | -6 | 81* | 75* | 43 | 3
CC(C(=O)Nc1ccc(C(=O)O)c(O)c1)N1C(=O)/C(=C\c2ccco2)SC1=S (configuration not stated) | 88* | 64* | 23 | 95* | 70*
COc1ccc(C2NCCc3c2[nH]c2ccccc32)cc1CN1CCc2cc(OC)c(OC)cc2C1C (configuration not stated) | -48 | -2 | 52* | 32 | 4
CC1(C)Cc2c(sc(NC(=O)COc3cccc4ccccc34)c2C#N)C(C)(C)N1 | -43 | 69* | 4 | 26 | -11
Cc1ccc(C(=O)c2ccccc2C(=O)OCC(=O)NC(=O)NC(C)(C)C)cc1 | 45* | 1 | -1 | 2 | 0
Cc1ccc(-n2nnnc2SCC(=O)Nc2ccc3c(c2)COC3=O)cc1C | 40* | 0 | 3 | 42 | -6
O=C(CCN1C(=O)/C(=C\C=C\c2ccccc2)SC1=S)Nc1ccc(C(=O)O)cc1 | 0 | 87* | 83* | 17 | 88*
O=C(NCCS(=O)(=O)N1CCN(c2ccccc2)CC1)c1ccc(Br)o1 | 5 | 0 | 1 | 2 | 1
Cc1cc(C=C2C(=O)c3ccccc3C2=O)c(C)n1C | 52* | -1 | 3 | -11 | -5
C=C(C)C(=O)Nc1cccc(C2=NOC3(C2)C[C@@H](C(N)=O)N(C(=O)c2ccc(OC)cc2)C3)c1 (some centres not stated) | 107* | 13 | 2 | 96* | 99*
COC(=O)c1ccc(N2NC(=O)/C(=C/c3cc(OC)c(O)c(OC)c3)C2=O)cc1 | -23 | 24 | 36 | 5 | 33
O=C1c2cccc3c(O)ccc(c23)C(=O)N1Cc1ccccc1 | -82 | -24 | -4 | 68* | -13
C[C@@H](c1ccccc1)N1C[C@@H](COCc2ccccc2)Oc2cc(N3CC[C@H](O)C3)ccc2S1(=O)=O | 2 | . | 2 | . | .
Nc1cc(C(=O)O)c(N)c2c1C(=O)c1ccccc1C2=O | 33 | 8 | 8 | 17 | 82*
CSc1ccc(Cn2c(C)c(C(=O)NCc3cccc(Cl)c3)sc2=O)cc1 | 37 | -3 | 2 | -6 | .
CCn1c(SCC(=O)c2ccc(Cl)cc2)nnc1-c1ccoc1C | 39* | 1 | -1 | 0 | -2
Cc1ccc(NC(=O)c2ncn(CCCNCC3CCCO3)n2)cc1C (configuration not stated) | -1 | -2 | -2 | 0 | 0
CCC(C)[C@H]1CNC(=O)C(=O)N1CC1CCCCC1 (some centres not stated) | 47* | . | 6 | . | .
N/C(=N\OC(=O)COc1ccc(Br)cc1Cl)c1cccnc1 | -3 | -1 | 3 | -4 | 1
CCN1CCc2nc(NC(=O)CC(c3ccccc3)c3ccccc3)sc2C1 | -4 | 6 | 2 | 44 | -1
COc1ccc(N2CCN(C(=O)COC(=O)CSc3ccccc3)CC2)cc1 | -1 | 0 | 1 | 0 | -1
NC1=C(Cl)C(=O)c2ccc(S(N)(=O)=O)cc2C1=O | 6 | 9 | 6 | 80* | 0
SMILES | SUMO1 PPI mod | STEP inh | LMPTP inh | DNMT1 inh | Scp1 inh
Cc1cccc(S(=O)(=O)NC(=O)C2(C)CCN2C(=O)C2(c3ccc(Cl)cc3)CCC2)c1 (configuration not stated) | 10 | -2 | -2 | 4 | .
COCCNc1nc(NCc2cnc(C)cn2)c2sccc2n1 | -8 | 2 | 53* | -2 | .
Cc1noc(C)c1S(=O)(=O)Nc1ccc2c(c1)C(=O)N([C@H](C)CO)C[C@H](C)[C@@H](CN(C)C(=O)NC(C)C)O2 | 13 | 1 | -3 | 12 | 85*
Cc1nnc(N=c2ssnc2Cl)o1 | -5 | 14 | 55* | -10 | 12
CCOC(=O)CN1C(=O)/C(=C/c2ccccc2Br)Oc2ccccc21 | 10 | 2 | 1 | 1 | -8
CN(C)c1ccc(Cc2cc3c(O)ccc(O)c3cc(Cc3ccc(N(C)C)cc3)c2=O)cc1 | 42* | 7 | 50 | 81* | 30
COc1ccccc1-c1sc2cc3c(cc2c1-c1ccc2c(c1)OCO2)OCO3 | -6 | -3 | 2 | 9 | 68*
COc1cc(/C=N/NC(=O)c2ccc(O)cc2)ccc1OCC(=O)Nc1cccc([N+](=O)[O-])c1 | 93* | 8 | -1 | 4 | 4
COC(=O)C1=C(C)N(Cc2ccccc2)C(=NCc2ccccc2)N[C@H]1c1cccc(F)c1 | -18 | 0 | 0 | 3 | 0
COc1ccccc1-c1cc(NC=O)c2ncc(-c3ccc(S(C)(=O)=O)cc3)n2c1 | -7 | 0 | 1 | 6 | .
Cc1ccc(-c2ccc(/C=C3/NC(=O)NC3=O)o2)cc1[N+](=O)[O-] | 4 | 1 | 1 | -2 | 1
COc1cc(/C=C2\C(=O)NN(c3ccccc3)C2=O)cc([N+](=O)[O-])c1O | -5 | 7 | 5 | 29 | 13
O=C(CSc1ccccc1F)NC(=O)NCc1ccco1 | 2 | 2 | 0 | 9 | 25
COc1cc(/C=C2\SC(=S)N(NS(=O)(=O)c3ccccc3)C2=O)ccc1O | -22 | 0 | 0 | -3 | 60*
N#Cc1c(Cl)nc(N/N=C/c2ccccc2)c(Cl)c1Cl | -1 | -3 | -1 | 1 | -7
COC(=O)C1CCN(C2CN(Cc3ccc(C)cc3)S(=O)(=O)C2)CC1 (configuration not stated) | 5 | 1 | -1 | -1 | .
O=C(CCN1C(=O)/C(=C\c2cccs2)SC1=S)Nc1ccc(C(=O)O)cc1 | -19 | 8 | 14 | 2 | 10
O=C(O)CC(C(=O)O)N1C(=O)/C(=C/c2ccc(-c3nc4ccccc4s3)o2)SC1=S (configuration not stated) | 87* | 63* | 31 | 107* | 80*
COc1cc(F)ccc1-c1cc(C(=O)Nc2ccc(NC(C)=O)cc2)[nH]n1 | 63* | -1 | 1 | 0 | .
C[n+]1c(-c2ccccc2)cc2c(=Cc3ccccc3)c3ccccc3n21 | -50 | 8 | 23 | 50* | 24
